Screening results from PubChem BioAssay.
Rows were chosen to be rich in hits. Some 3.2% of all compounds tested hit in one or more screens of this group.
Apaf1 inhib – blocks human Apaf-1 apoptosome activity; reconstituted apoptosome caspase-3 activity, DEVD-Rh110 fluorescence; inhibition, % at 20 µM; actives 0.71% (n = 330,000); active means inhibition of at least 40% at 20 µM;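 further: plate controls were DMSO wells for no effect and DEVD-CHO caspase inhibitor wells for full effect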
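System: reconstituted apoptosome with Apaf-1, cytochrome c, caspase-9, procaspase-3, dATP; Signal: Rh110 fluorescence intensity; Schedule: 30 min compound preincubation, 50 min activation, room temperature; Reagent: cytochrome c trigger plus (Z-DEVD)2-Rh110 caspase-3 substrate.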
UBC13 polyUb – inhibitors of human UBC13 polyubiquitin chain formation. P61088. actives 0.47% (n = 330,000). TR-FRET. inhibition, % at 20 µM; in the data active means inhibition above about 45%, passing the limit was not always enough
MEKK2 WT-MEK5 – raises or lowers MEK5 binding to wildtype human MEKK2 PB1 domain | Q9Y2U5 | bead flow cytometry, Alexa488-MEK5 binding to MEKK2 WT; actives lie on both sides | binding response (% of control), % at 10 µM | actives 1.1% (n = 290,000); in the data active means binding response below about 67% or above about 130%
MEKK2 mut-MEK5 – signal of MEK5 binding to mutant human MEKK2 PB1 domain; bead flow cytometry, Alexa488-MEK5 binding to MEKK2 mutant; percent response, % at 10 µM; actives 0.35% (n = 290,000); AID 1530; in the data active means percent response above about 24%, passing the limit was not always enough
Pemphigus Ab inh – blocks pemphigus antibody binding to human desmoglein-3. binding (percent of control), % at 10 µM. DSG3-coupled beads, scFv-anti-DSG3-GFP binding, flow cytometry; stronger effect = lower value. actives 0.48% (n = 310,000). P32926;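 active means binding more than 3 SD below its plate's average and above zero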;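 further: hits lower antibody fragment binding to DSG3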
Target sequence (P32926 whole entry, looked up, the tested form may be a part): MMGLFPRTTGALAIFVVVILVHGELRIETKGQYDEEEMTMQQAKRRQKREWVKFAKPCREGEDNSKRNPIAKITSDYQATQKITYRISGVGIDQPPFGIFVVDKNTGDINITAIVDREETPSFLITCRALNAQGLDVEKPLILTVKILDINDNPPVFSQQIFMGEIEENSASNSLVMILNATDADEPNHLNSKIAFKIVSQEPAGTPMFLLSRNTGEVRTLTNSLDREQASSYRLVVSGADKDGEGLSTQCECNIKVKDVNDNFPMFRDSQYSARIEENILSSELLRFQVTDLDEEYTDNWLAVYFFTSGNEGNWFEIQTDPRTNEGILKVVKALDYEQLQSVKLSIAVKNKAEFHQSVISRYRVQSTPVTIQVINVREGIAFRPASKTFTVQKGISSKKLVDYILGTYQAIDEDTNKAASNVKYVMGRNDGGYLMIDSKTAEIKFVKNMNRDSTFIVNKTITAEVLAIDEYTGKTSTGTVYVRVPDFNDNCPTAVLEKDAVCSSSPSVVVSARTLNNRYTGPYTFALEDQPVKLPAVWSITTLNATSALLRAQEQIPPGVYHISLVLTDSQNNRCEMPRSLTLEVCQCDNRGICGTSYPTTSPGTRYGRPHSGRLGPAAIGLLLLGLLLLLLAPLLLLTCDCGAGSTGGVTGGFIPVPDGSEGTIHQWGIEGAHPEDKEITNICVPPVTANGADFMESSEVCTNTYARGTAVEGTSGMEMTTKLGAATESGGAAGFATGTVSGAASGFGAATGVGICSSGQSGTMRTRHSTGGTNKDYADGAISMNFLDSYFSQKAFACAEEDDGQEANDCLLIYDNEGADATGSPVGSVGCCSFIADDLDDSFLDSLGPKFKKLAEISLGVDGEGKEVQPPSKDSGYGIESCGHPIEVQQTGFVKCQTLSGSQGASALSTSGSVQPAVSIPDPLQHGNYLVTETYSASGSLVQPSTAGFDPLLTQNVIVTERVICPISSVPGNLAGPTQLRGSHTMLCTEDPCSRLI
MEKK3 PB1 HTS – modulators (inhibitors or enhancers) of MEK5 binding to human MEKK3 PB1 domain. actives 1.4% (n = 290,000). binding response (% of control), % at 10 µM. bead-based flow cytometry, Alexa488-MEK5 binding to MEKK3; actives lie on both sides; 0 = blocked by unlabeled MEK5, 100 = vehicle. Q99759;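 active means binding response more than 3 SD above or below the average of its plate-row segment, actives on both sides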;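 further: Alexa488 bead fluorescence after subtracting the streptavidin-only scavenger bead signal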
MEKK2wt confirm – raises or lowers MEK5 binding to wildtype human MEKK2, retest; bead flow cytometry, Alexa488-MEK5 binding to MEKK2 WT; actives lie on both sides; shares compounds with MEKK3 PB1 HTS; binding response (% of control), % at 10 µM; actives 2.4% (n = 5,900); in the data active means binding response below about 16% or above about 210%; inactive means in between
MEKK2mut-MEK5 – signal of MEK5 binding to mutant human MEKK2, retest | actives 2% (n = 5,900) | bead flow cytometry, Alexa488-MEK5 binding to MEKK2 mutant | percent response, % at 10 µM | shares compounds with MEKK3 PB1 HTS; in the data active means percent response mostly above about 71%, no sharp cut-off; inactive means mostly below about 38%;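 further: higher means compound restores mutant binding toward wildtype level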
MEKK3-MEK5 inh – confirmation of inhibitors of MEK5 binding to human MEKK3 | shares compounds with MEKK3 PB1 HTS | bead flow cytometry, Alexa488-MEK5 binding to MEKK3; stronger effect = lower value | binding response (% of control), % at 10 µM | actives 1.8% (n = 5,900) | AID 1894;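 active means binding response below 72% of control, or above a set upper limit, though filed actives all read lower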;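 further: 100% = DMSO only wells and 0% = binding blocked by excess unlabeled MEK5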
* marks the source's active call; other numbers are inactive results; / = no result given; [ ] = dose if it differs, or a comment.

SMILES | Apaf1 inhib | UBC13 polyUb | MEKK2 WT-MEK5 | MEKK2 mut-MEK5 | Pemphigus Ab inh | MEKK3 PB1 HTS | MEKK2wt confirm | MEKK2mut-MEK5 | MEKK3-MEK5 inh
COc1ccc(N)c2c1C(=O)c1ccccc1C2=O | / | / | 106 | 3 | 125 | 106 | / | / | /
CCCC(=O)N1N=C(c2ccccc2)CC1c1cn(C)c2ccccc12 (stereo unspecified) | 24 | 19 | 107 | 3 | 82 | 134* | 100 | -4 | 100
O=[N+]([O-])c1ccc(Cl)c(S(=O)(=O)Nc2ccc3cn[nH]c3c2)c1 | -5 | -2 | / | / | / | / | / | / | /
CCOc1ccc(OCc2cccc(C(=O)Nc3ccc(CN4CCCCC4)cc3)c2)cc1 | 10 | 30 | 161* | 6 | 131 | 113 | 138 | 43 | 107
CC1=C(C(=O)N(C)C)CC(CC(=O)NC(c2ccccc2)c2ccccc2)C(=O)N1CCC1=CCCCC1 (stereo unspecified) | / | / | / | / | 108 | / | / | / | /
COc1ccc(C(C)=O)cc1COC(=O)CNC(=O)c1ccccc1F | 2 | -4 | 103 | -1 | 98 | 138* | 100 | 6 | 103
COc1ccccc1CNC(=S)Nc1ccc2nc(N3CCN(C)CC3)cc(C)c2c1 | 2 | 26 | 138* | 22 | 99 | 105 | 141 | 9 | 101
O=C(CSCc1cc(=O)n2ccsc2n1)Nc1ccc(F)cc1 | -9 | 8 | 101 | 3 | 97 | 102 | / | / | /
CCCc1cc(=O)oc2cc(OCC(=O)Nc3ccc(S(N)(=O)=O)cc3)ccc12 | -12 | -10 | 97 | -5 | 94 | 101 | / | / | /
CCN(CC)C(=O)c1[nH]cnc1C(=O)Nc1ccc(Cl)cc1 | -4 | 10 | / | / | 98 | / | / | / | /
O=C(COc1ccc(F)cc1)c1c(O)cc(O)cc1O | -4 | -2 | 115 | 24 | 89 | 132* | 104 | 2 | 101
O=C(NCCc1c[nH]c2ccccc12)C(=O)NCC(c1ccco1)N1CCN(c2ccc(F)cc2)CC1 (stereo unspecified) | 9 | 6 | 107 | 0 | / | 129* | 96 | -6 | 102
CC(=O)Nc1ccc(NC(=O)CSc2nnc(-c3ccco3)o2)cc1 | 9 | -7 | 112 | 1 | 100 | 129* | 95 | -25 | 93
Cc1c(CN2CCC(CO)(Cc3cccc(C(F)(F)F)c3)CC2)c2ccccc2n1C | 2 | 30 | 165* | 44 | 106 | 108 | 137 | 11 | 99
CCN1CCN(c2cc(C)c3cc(NC(=S)N4CCN(c5ccccc5F)CC4)ccc3n2)CC1 | 19 | 16 | 148* | 18 | 96 | 113 | 149 | 32 | 108
COc1ccc(NC(=O)N(Cc2cccs2)Cc2cc3cc4c(cc3[nH]c2=O)OCO4)cc1 | 7 | -6 | 100 | 1 | / | 137* | 99 | 2 | 104
O=C(O)COCC(=O)Nc1ccc(Oc2ncnc3cc(Cl)ccc23)nc1 | -21 | 7 | 58 | -41 | 104 | 48*[inhibitor] | 105 | 6 | 103
CCOc1cc(C2NN=C(c3ccccc3)S2)ccc1OCc1ccccc1Cl (stereo unspecified) | 16 | 17 | 95 | -1 | 107 | 97 | / | / | /
CCOC(=O)[C@H]1[C@H]2COc3ccc(OC)cc3[C@@H]2N2C(=O)CN(CC3CCCO3)C(=O)[C@@]12C (stereo partly specified) | -8 | 3 | / | / | 101 | / | / | / | /
Cn1c(O)c(C2=c3ccccc3=NC2=O)[nH]c1=S | -7 | -132 | 96 | -1 | 91 | 75*[inhibitor] | 96 | 9 | 97
Cc1ccc(-c2nsc(SCC(=O)NCC3CCCO3)n2)cc1 (stereo unspecified) | -3 | 2 | 93 | -9 | 99 | 98 | / | / | /
CN(C)S(=O)(=O)c1ccc(C(=O)Nc2ccccc2C(=O)NCCCN2CCOCC2)cc1 | 2 | -11 | / | / | 106 | / | / | / | /
Nc1c(C(=O)NCCN2CCOCC2)c2nc3ccccc3nc2n1CCc1ccccc1 | 20 | 6 | 98 | -2 | 118 | 87 | / | / | /
N#CNC(=Nc1cccc(F)c1)SCc1cccc(F)c1 | -19 | 1 | 107 | 1 | 101 | 136* | 105 | 2 | 100
O=C(/C=C/c1ccc(O)cc1)c1ccccc1 | 3 | -12 | 85 | -13 | 99 | 85 | / | / | /
SMILES | Apaf1 inhib | UBC13 polyUb | MEKK2 WT-MEK5 | MEKK2 mut-MEK5 | Pemphigus Ab inh | MEKK3 PB1 HTS | MEKK2wt confirm | MEKK2mut-MEK5 | MEKK3-MEK5 inh
COc1ccc(-c2n[nH]c(=S)nc2-c2ccc(OC)cc2)cc1 | 2 | 0 | 102 | 1 | 89 | 104 | / | / | /
CCOC(=O)C1=NN(c2ccccc2)C2C(=O)N(c3ccccc3OC)C(=O)C12 (stereo unspecified) | -16 | -1 | 94 | 0 | 93 | 101 | / | / | /
Cc1ccc(C)c(NC(=O)CN2C(=O)C3CC=CCC3C2=O)c1 (stereo unspecified) | / | / | / | / | 103 | / | / | / | /
Cc1cc(C)n2nc(C(=O)OCC(=O)c3ccccc3Cl)nc2n1 | -14 | 6 | / | / | 93 | / | / | / | /
CC(C)Oc1ccc(C(CCNCc2ccc(O)cc2)c2ccccc2)cc1 (stereo unspecified) | 13 | 32 | 150* | 24* | 89 | 107 | 132 | 13 | 99
Cc1ccc2nc(CSc3nnc(-c4ccco4)o3)cc(=O)n2c1 | 10 | 1 | 91 | -3 | / | 71*[inhibitor] | 105 | -1 | 107
COc1ccc2c(O)c(-c3c(C)cc(C)cc3C)c(=O)[nH]c2c1 | -4 | 0 | / | / | / | / | / | / | /
O=C(OCCOCCN=C1NS(=O)(=O)c2ccccc21)c1ccccc1 | 1 | 2 | 97 | -5 | 97 | 99 | / | / | /
C[C@H](CO)N1C[C@H](C)[C@@H](CN(C)C(=O)NC2CCCCC2)Oc2c(NC(=O)C3CCCCC3)cccc2C1=O | -12 | -3 | / | / | 99 | / | / | / | /
COc1ccc(F)c(CN2CCC(CO)(Cc3cccc(C(F)(F)F)c3)CC2)c1 | -6 | 9 | 107 | 6 | 99 | 101 | / | / | /
CSc1cccc(NC(=O)/C=C/c2ccc(Cl)cc2)c1 | 16 | -17 | 146* | 10 | 102 | 107 | 126 | 12 | 107
COc1cc(-n2c(C)nc3ncn(-c4ccccc4)c3c2=O)cc(OC)c1OC | / | / | / | / | 103 | / | / | / | /
O=C(NCCc1c[nH]c2ccccc12)/C(=C\c1cccs1)NC(=O)c1ccccc1 | 4 | -6 | 96 | -1 | 84 | 41*[inhibitor] | 101 | 1 | 105
Cc1ccc(C(C)C)c(OCCCNCc2cccnc2)c1 | 3 | 18 | 109 | 3 | 105 | 100 | / | / | /
COc1cc2c(C(=O)OCCN(C)C)c(CSc3ccccc3)n(C)c2cc1Br | 13 | 13 | 146* | -9 | 96 | 99 | 153 | 28 | 108
